Among the data in ChEMBL document CHEMBL4619779, “Tideglusib and Its Analogues As Inhibitors of Staphylococcus aureus SrtA” (J Med Chem, 2020) are IC50, MIC and inhibition values, retold here.

Usually IC50 stands for the concentration at which inhibition is half-maximal. In general, MIC refers to the lowest concentration found to suppress growth.

Values after ≈ are worked out from the molar mass of the structure shown. Active and inactive are the calls of the source. The calls are words filed in the database; no cut-off is given here. A value given as a limit tells only on which side of the number the result lay.

In assay [1] the target is T1, Sortase A (Staphylococcus aureus, UniProt Q9S446, DELTAN24). Put plainly: Inhibition of Staphylococcus aureus SrtA delta N24 mutant expressed in Escherichia coli BL21 (DE3) assessed as reduction in IsdA (64 to 323 residues) transpeptidation incubated for 20 mins by SDS-PAGE analysis. Summed up: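 His-tagged SrtAΔN24 (100 µg) was preincubated 20 min at rt with compound (1–25 µM) in 50 mM Tris-HCl pH 7.5, 150 mM NaCl, 5 mM CaCl2. IsdA64-323 (150 µg) and 3 mM Gly3 were then added for 1.5 hr at 37 °C. […] Three independent experiments.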

For assay [2], the system named is Staphylococcus aureus. Put plainly: Antibacterial activity against Staphylococcus aureus subsp. aureus str. Newman assessed as reduction in bacterial growth incubated for 24 hrs. It is filed as functional. An outline of the steps:
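Overnight culture diluted 1:1000 in TSB, grown to A600 0.6-0.8, then diluted 1:400 in TSB. Aliquots incubated with the compound at a range of concentrations. A600 read every 1 hr for 24 hr to build growth curves. Technical triplicates per point; three independent experiments.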

In assay [3] the target is T1, Sortase A. Put plainly: Inhibition of Staphylococcus aureus SrtA delta N24 mutant expressed in Escherichia coli BL21 (DE3) using Abz-LPATG-Dnp substrate incubated for 20 mins by FRET-based assay. An outline of the steps: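 His-tagged SrtAΔN24 (1 µM) was preincubated 20 min at rt with compound (0.2–100 µM) in 50 mM Tris-HCl pH 7.5, 150 mM NaCl, 5 mM CaCl2. Abz-LPATG-Dnp was added at 10 µM and fluorescence (ex 309 / em 420 nm) was read each minute for 20 min. IC50 came from a sigmoidal fit. Technical triplicates, three independent experiments.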

Assay [4] concerns Sortase A (Staphylococcus aureus), Q9S446 [UNDEFINED MUTATION]. Put plainly: Inhibition of SrtA delta N24 mutant in Staphylococcus aureus subsp. aureus str. Newman reduction in abundance of anchored SpA at 100 uM by FITC-labeled human IgG fluorescence based assay. Summed up: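 Newman wild type and ΔsrtA were diluted 1:1000 in TSB and grown at 37 °C with inhibitor until A600 reached 1.0. Cells were PBS-washed, labelled with FITC-human IgG for 30 min at rt, and washed again before fluorescence was read. Triplicate wells, three independent experiments, unpaired two-tailed t-test.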

Regarding `CCn1sc(=O)n(Cc2ccc(Cl)cc2)c1=O`, the IC50 in assay [1] was more than 50 µM; in assay [3] it was 8.7 µM. Further, the minimal inhibitory concentration (MIC) in assay [2] came to 6.2 µg/mL (≈ 22.9 µM).

Turning to `Cc1ccc(Cn2c(=O)sn(-c3cccc4ccccc34)c2=O)cc1`, the results for the IC50 in assay [1] and in assay [3] were 12.6 µM and 1.2 µM, respectively. Also, the MIC in assay [2] was 100 µg/mL (≈ 287 µM).

In the case of `O=c1sn(-c2cccc3ccccc23)c(=O)n1Cc1ccc(Cl)c(Cl)c1`, the IC50 amounted to 14.4 µM in assay [1] and 0.9 µM in assay [3]. Also, in assay [2], the minimum inhibitory concentration (MIC) stood at 50 µg/mL (≈ 124 µM).

`O=c1sn(CCc2ccccc2)c(=O)n1C1CCCCC1`: the figures for the half-maximal inhibitory concentration (IC50) in assay [1] and in assay [3] were more than 50 µM and more than 100 µM, respectively. In assay [2], the MIC was determined as 12.5 µg/mL (≈ 41.1 µM).

Regarding `CCCCn1c(=O)sn(-c2c(C)noc2C)c1=O`, the results for the IC50 in assay [1] and in assay [3] were 4.1 µM and 1.1 µM, respectively. Further, the MIC in assay [2] was more than 100 µg/mL.

Take `O=c1sn(-c2cccc3ccccc23)c(=O)n1Cc1ccccc1O`: the IC50 in assay [1] stood at 32.2 µM; in assay [3], 1.3 µM. Further, the MIC in assay [2] is more than 100 µg/mL.

Turning to `O=c1sn(C2CCCC2)c(=O)n1C1CCCCC1`, the concentration for half-maximal inhibition (IC50) in assay [1] is more than 50 µM; in assay [3], 10.2 µM. The MIC in assay [2] was found to be 6.2 µg/mL (≈ 23.1 µM).

As to `Cc1noc(C)c1-n1sc(=O)n(Cc2ccc(Cl)cc2)c1=O`, the concentration for half-maximal inhibition (IC50) in assay [1] came out at 4.1 µM; in assay [3] it was 1 µM. In assay [2], the minimal inhibitory concentration (MIC) was more than 100 µg/mL.

`CCn1c(=O)sn(-c2c(C)noc2C)c1=O`: the values for the half-inhibitory concentration (IC50) in assay [1] and in assay [3] were 6.3 µM and 1.5 µM, respectively. Also, in assay [2], the MIC is more than 100 µg/mL.

`Cc1ccc(Cn2c(=O)sn(Cc3ccccc3)c2=O)cc1`: the IC50 in assay [1] was found to be 35.7 µM; in assay [3] it was 5.1 µM. In assay [2], the minimal inhibitory concentration (MIC) was determined as 12.5 µg/mL (≈ 40 µM).

As for `Cc1noc(C)c1-n1sc(=O)n(Cc2ccc(Cl)c(Cl)c2)c1=O`, the concentration for half-maximal inhibition (IC50) in assay [1] stood at 3.4 µM; in assay [3] it was 0.9 µM. In addition, the MIC in assay [2] is more than 100 µg/mL.

Consider `O=c1sn(-c2cccc3ccccc23)c(=O)n1Cc1ccc(F)cc1`, for which the results for the IC50 in assay [1] and in assay [3] were 5.9 µM and 4.1 µM, respectively. Further, the MIC in assay [2] is 100 µg/mL (≈ 284 µM).

Turning to `Cn1c(=O)sn(-c2cccc3ccccc23)c1=O`, the half-maximal inhibitory concentration (IC50) in assay [1] stood at 8 µM; in assay [3] it was 0.8 µM. In addition, the MIC in assay [2] was found to be 100 µg/mL (≈ 387 µM).

`O=c1sn(Cc2ccccc2)c(=O)n1CCCl`: the IC50 in assay [1] stood at 16.7 µM; in assay [3], 2 µM. Further, the minimal inhibitory concentration (MIC) in assay [2] is 25 µg/mL (≈ 92.3 µM).

With `CCn1c(=O)sn(-c2cccc3ccccc23)c1=O`, the half-maximal inhibitory concentration (IC50) in assay [1] was determined as 8.2 µM; in assay [3] it was 0.7 µM. Moreover, the MIC in assay [2] is more than 100 µg/mL.

In the case of `O=c1sn(-c2cccc3ccccc23)c(=O)n1Cc1ccc(Cl)cc1`, the half-maximal inhibitory concentration (IC50) in assay [1] stood at 23.1 µM; in assay [3], 0.7 µM. Besides, in assay [2], the minimum inhibitory concentration (MIC) was found to be 100 µg/mL (≈ 271 µM).

With `CCn1sc(=O)n(Cc2ccc(C)cc2)c1=O`, the 50% inhibitory concentration (IC50) in assay [1] was more than 50 µM; in assay [3], 16.7 µM. Moreover, in assay [2], the MIC is 6.2 µg/mL (≈ 24.8 µM).

In the case of `Cn1c(=O)sn(Cc2ccccc2)c1=O`, the half-inhibitory concentration (IC50) in assay [1] was 23.6 µM; in assay [3], 3.5 µM. For the same compound, the minimal inhibitory concentration (MIC) in assay [2] turned out to be 12.5 µg/mL (≈ 56.2 µM).

In the case of `CC(C)n1c(=O)sn(CCc2ccccc2)c1=O`, the IC50 is more than 50 µM in assay [1] and more than 100 µM in assay [3]. In assay [2], the minimal inhibitory concentration (MIC) came out at 25 µg/mL (≈ 94.6 µM).

Consider `O=c1sn(-c2cccc3ccccc23)c(=O)n1CCc1ccccc1`, for which the values for the IC50 in assay [1] and in assay [3] were 27.5 µM and 0.6 µM, respectively. For the same compound, the minimum inhibitory concentration (MIC) in assay [2] was more than 100 µg/mL.

`O=c1sn(-c2cccc3c2OCO3)c(=O)n1Cc1ccccc1`: the IC50 in assay [1] is 4.7 µM; in assay [3] it was 3.4 µM. Also, the minimum inhibitory concentration (MIC) in assay [2] is more than 100 µg/mL.

For the compound `O=c1sn(-c2cccc3c2CCC3)c(=O)n1Cc1ccccc1`, the IC50 is 45.6 µM in assay [1] and 4.4 µM in assay [3]. In addition, the minimum inhibitory concentration (MIC) in assay [2] was more than 100 µg/mL.

Take `O=c1sn(Cc2ccccc2)c(=O)n1Cc1ccccc1Cl`: the IC50 in assay [1] is 28 µM; in assay [3], 3.4 µM. Further, in assay [2], the MIC was 12.5 µg/mL (≈ 37.6 µM).

For the compound `CCn1sc(=O)n(CCc2ccccc2)c1=O`, the 50% inhibitory concentration (IC50) in assay [1] is more than 50 µM; in assay [3], 16.3 µM. The minimum inhibitory concentration (MIC) in assay [2] is 6.2 µg/mL (≈ 24.8 µM).

For `O=c1sn(Cc2ccccc2)c(=O)n1Cc1ccccc1`, the figures for the half-maximal inhibitory concentration (IC50) in assay [1] and in assay [3] were 12.9 µM and 7 µM, respectively. For the same compound, the minimum inhibitory concentration (MIC) in assay [2] was 12.5 µg/mL (≈ 41.9 µM).

As to `O=c1sn(-c2cccc3ccccc23)c(=O)n1Cc1ccc(O)cc1`, the IC50 stood at 4.7 µM in assay [1] and 2.6 µM in assay [3]. Besides, the MIC in assay [2] came out at 100 µg/mL (≈ 285 µM).

`Cc1ccc(Cn2c(=O)sn(-c3c(C)noc3C)c2=O)cc1`: the IC50 was 4.7 µM in assay [1] and 1.1 µM in assay [3]. For the same compound, the minimum inhibitory concentration (MIC) in assay [2] is more than 100 µg/mL.

Regarding `CCCCn1sc(=O)n(CCCC)c1=O`, the IC50 in assay [1] was more than 50 µM; in assay [3], 43.9 µM. Moreover, the MIC in assay [2] is 3.1 µg/mL (≈ 13.5 µM).

Take `O=c1sn(-c2cccc3ccccc23)c(=O)n1Cc1cccc(O)c1`: the half-maximal inhibitory concentration (IC50) was 9.2 µM in assay [1] and 1.6 µM in assay [3]. The MIC in assay [2] was more than 100 µg/mL.

Take `O=c1sn(Cc2ccccc2)c(=O)n1Cc1ccc(Cl)c(Cl)c1`: the IC50 in assay [1] was 19.7 µM; in assay [3], 2.9 µM. The minimal inhibitory concentration (MIC) in assay [2] was 12.5 µg/mL (≈ 34 µM).

As to `CCCCn1c(=O)sn(Cc2ccccc2)c1=O`, the half-inhibitory concentration (IC50) in assay [1] worked out at 21.2 µM; in assay [3] it was 8.4 µM. The minimal inhibitory concentration (MIC) in assay [2] was determined as 6.2 µg/mL (≈ 23.5 µM).

On to `CCCNC1=C(c2ccccc2)C(=O)C2C(/C=C/S(=O)(=O)c3ccccc3)=CC=CC2C1=O` (stereo not drawn), for which the inhibition entry in assay [4] is “inactive”.

For `O=c1sn(Cc2ccccc2)c(=O)n1-c1cccc(F)c1`, the figures for the 50% inhibitory concentration (IC50) in assay [1] and in assay [3] were more than 50 µM and more than 100 µM, respectively. In addition, the MIC in assay [2] was 12.5 µg/mL (≈ 41.3 µM).

For `O=c1sn(-c2cccc3c2CCCC3)c(=O)n1Cc1ccccc1`, the half-inhibitory concentration (IC50) in assay [1] was 31.9 µM; in assay [3], 6 µM. In assay [2], the minimum inhibitory concentration (MIC) worked out at 50 µg/mL (≈ 148 µM).

On to `Cc1noc(C)c1-n1sc(=O)n(C(C)C)c1=O`, for which the figures for the IC50 in assay [1] and in assay [3] were more than 50 µM and 12.6 µM, respectively. Further, in assay [2], the minimum inhibitory concentration (MIC) was more than 100 µg/mL.

Consider `CCCCn1c(=O)sn(-c2cccc3ccccc23)c1=O`, for which the IC50 in assay [1] stood at 12.6 µM; in assay [3], 0.9 µM. Also, the minimum inhibitory concentration (MIC) in assay [2] came to 100 µg/mL (≈ 333 µM).

In the case of `Cc1noc(C)c1-n1sc(=O)n(Cc2ccccc2Cl)c1=O`, the IC50 in assay [1] was 3.7 µM; in assay [3], 0.6 µM. Further, in assay [2], the MIC is more than 100 µg/mL.

For the compound `CC(C)n1c(=O)sn(Cc2ccccc2)c1=O`, the IC50 was more than 50 µM in assay [1] and more than 100 µM in assay [3]. Further, the minimal inhibitory concentration (MIC) in assay [2] was 6.2 µg/mL (≈ 24.8 µM).

For the compound `COc1ccc(Cn2c(=O)sn(-c3c(C)noc3C)c2=O)cc1`, the IC50 in assay [1] worked out at 5 µM; in assay [3], 1.2 µM. The minimal inhibitory concentration (MIC) in assay [2] was more than 100 µg/mL.

`O=c1sn(CCc2ccccc2)c(=O)n1Cc1ccccc1`: the half-maximal inhibitory concentration (IC50) in assay [1] came to 42.7 µM; in assay [3], 10.1 µM. In addition, in assay [2], the MIC is 12.5 µg/mL (≈ 40 µM).
